Experimental data as given in ChEMBL document CHEMBL1667807, “Discovery of imidazo[1,2-b]pyridazines as IKKβ inhibitors. Part 2: improvement of potency in vitro and in vivo” (Bioorg Med Chem Lett, 2011).
The source made the active and inactive calls. The calls are words filed in the database; no cut-off is given here.

Assays:
[1] = Membrane permeability at pH 7.4 by PAMPA assay; assay type: ADME; conditions: read-out: permeability
How it was run: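 Parallel artificial membrane permeability assay run at pH 7.4. Effective permeability Pe reported in 10^-6 cm/s as the median of three tests.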

Blood = test: Antiinflammatory activity in BALB/c mouse whole blood assessed as inhibition of LPS-induced TNFalpha production by ELISA; assay type: functional, tissue-based
How it was run: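 Mouse whole blood cell suspension stimulated with LPS (medium-only control), incubated 4 h at 37 °C in 5% CO2. Plasma then separated by centrifugation at 4 °C and TNFα measured by ELISA. IC50 derived.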

[2] = target: T1, Inhibitor of nuclear factor kappa-B kinase subunit beta (Homo sapiens, UniProt O14920); test: Inhibition of purified His-tagged IKK-beta after 15 mins
T1 sequence (O14920 whole entry): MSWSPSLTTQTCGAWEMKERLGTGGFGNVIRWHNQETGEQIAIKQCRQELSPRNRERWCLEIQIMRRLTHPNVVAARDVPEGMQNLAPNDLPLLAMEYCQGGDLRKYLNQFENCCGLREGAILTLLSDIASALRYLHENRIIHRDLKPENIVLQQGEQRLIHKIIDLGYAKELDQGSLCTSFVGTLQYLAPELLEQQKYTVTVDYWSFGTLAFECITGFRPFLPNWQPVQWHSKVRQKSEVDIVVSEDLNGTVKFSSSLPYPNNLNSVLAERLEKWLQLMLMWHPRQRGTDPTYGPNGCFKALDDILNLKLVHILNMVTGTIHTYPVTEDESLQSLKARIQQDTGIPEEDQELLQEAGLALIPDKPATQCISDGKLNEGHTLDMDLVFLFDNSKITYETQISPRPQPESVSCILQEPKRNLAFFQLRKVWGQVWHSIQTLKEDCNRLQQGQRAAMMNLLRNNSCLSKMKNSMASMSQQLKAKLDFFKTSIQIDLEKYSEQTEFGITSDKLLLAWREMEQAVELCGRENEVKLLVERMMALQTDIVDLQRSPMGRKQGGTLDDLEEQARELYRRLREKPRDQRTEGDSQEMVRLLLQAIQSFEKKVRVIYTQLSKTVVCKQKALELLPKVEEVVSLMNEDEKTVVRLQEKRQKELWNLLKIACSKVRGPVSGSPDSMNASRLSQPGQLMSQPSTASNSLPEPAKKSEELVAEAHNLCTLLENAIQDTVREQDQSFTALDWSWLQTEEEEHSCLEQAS

[3] = target: Serine/threonine-protein kinase D3 (Homo sapiens) (UniProt O94806); test: Inhibition of PKD3 at 0.2 uM
[4] = Metabolic stability of the compound in mouse liver microsomes assessed as compound remaining at 1 uM after 30 mins; assay type: ADME, Microsome; conditions: read-out: Stability
How it was run: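 Compound at 1 μM incubated 30 min with mouse liver microsomes at 0.1 mg/ml protein. Percent of parent compound remaining reported.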

Mus musculus = test: Antiinflammatory activity in BALB/c mouse assessed as inhibition of LPS-induced TNFalpha production at 30 mg/kg, po after 1 hr by ELISA; assay type: functional
How it was run: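 Male BALB/c mice (7–12 weeks old) dosed orally, vehicle 0.5% methyl cellulose. LPS 0.02 mg/kg in saline given i.v. 30 min after dosing. Plasma separated at 4 °C, stored at −20 °C, and TNFα quantified by ELISA. Percent inhibition recorded.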

Plasma = test: Plasma concentration in BALB/c mouse at 30 mg/kg, po after 90 mins; assay type: ADME, organism-based; parameters: dose 30 mg/kg
How it was run: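 Plasma concentration of compound in mice measured 90 min after a 30 mg/kg oral dose.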

[5] = target: T2, Serine/threonine-protein kinase D2 (Homo sapiens) (UniProt Q9BZL6); test: Inhibition of PKD2 at 10 uM
T2 sequence (whole entry): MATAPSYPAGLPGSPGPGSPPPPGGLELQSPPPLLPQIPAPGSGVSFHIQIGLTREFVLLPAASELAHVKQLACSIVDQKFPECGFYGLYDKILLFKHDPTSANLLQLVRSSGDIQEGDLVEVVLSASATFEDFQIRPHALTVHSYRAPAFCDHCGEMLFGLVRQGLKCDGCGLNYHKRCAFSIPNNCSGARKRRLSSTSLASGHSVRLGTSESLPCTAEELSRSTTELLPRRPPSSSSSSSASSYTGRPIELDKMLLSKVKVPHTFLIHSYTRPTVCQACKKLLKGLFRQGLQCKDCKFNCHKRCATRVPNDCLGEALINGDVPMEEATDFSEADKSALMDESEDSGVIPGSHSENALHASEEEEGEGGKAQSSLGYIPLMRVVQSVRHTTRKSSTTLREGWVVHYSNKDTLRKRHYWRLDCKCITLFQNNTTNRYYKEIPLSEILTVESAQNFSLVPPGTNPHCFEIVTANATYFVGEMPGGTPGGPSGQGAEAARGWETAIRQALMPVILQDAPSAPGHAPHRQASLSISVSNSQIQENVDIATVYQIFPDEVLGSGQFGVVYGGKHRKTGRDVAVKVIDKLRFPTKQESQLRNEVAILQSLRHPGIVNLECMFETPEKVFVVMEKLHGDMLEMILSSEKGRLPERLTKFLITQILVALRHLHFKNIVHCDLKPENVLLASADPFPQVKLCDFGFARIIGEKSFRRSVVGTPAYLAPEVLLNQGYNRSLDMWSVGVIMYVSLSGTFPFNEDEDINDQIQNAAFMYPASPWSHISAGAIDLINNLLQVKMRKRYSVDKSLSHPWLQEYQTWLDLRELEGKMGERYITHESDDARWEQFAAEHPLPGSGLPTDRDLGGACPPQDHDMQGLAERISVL

[6] = target: Tyrosine-protein kinase JAK2 (Homo sapiens) (UniProt O60674); test: Inhibition of JAK2 at 10 uM
[7] = target: ALK tyrosine kinase receptor (Homo sapiens) (UniProt Q9UM73); test: Inhibition of ALK at 10 uM
ALK tyrosine kinase receptor (Homo sapiens), sequence (Q9UM73 19-1620 limits assumed): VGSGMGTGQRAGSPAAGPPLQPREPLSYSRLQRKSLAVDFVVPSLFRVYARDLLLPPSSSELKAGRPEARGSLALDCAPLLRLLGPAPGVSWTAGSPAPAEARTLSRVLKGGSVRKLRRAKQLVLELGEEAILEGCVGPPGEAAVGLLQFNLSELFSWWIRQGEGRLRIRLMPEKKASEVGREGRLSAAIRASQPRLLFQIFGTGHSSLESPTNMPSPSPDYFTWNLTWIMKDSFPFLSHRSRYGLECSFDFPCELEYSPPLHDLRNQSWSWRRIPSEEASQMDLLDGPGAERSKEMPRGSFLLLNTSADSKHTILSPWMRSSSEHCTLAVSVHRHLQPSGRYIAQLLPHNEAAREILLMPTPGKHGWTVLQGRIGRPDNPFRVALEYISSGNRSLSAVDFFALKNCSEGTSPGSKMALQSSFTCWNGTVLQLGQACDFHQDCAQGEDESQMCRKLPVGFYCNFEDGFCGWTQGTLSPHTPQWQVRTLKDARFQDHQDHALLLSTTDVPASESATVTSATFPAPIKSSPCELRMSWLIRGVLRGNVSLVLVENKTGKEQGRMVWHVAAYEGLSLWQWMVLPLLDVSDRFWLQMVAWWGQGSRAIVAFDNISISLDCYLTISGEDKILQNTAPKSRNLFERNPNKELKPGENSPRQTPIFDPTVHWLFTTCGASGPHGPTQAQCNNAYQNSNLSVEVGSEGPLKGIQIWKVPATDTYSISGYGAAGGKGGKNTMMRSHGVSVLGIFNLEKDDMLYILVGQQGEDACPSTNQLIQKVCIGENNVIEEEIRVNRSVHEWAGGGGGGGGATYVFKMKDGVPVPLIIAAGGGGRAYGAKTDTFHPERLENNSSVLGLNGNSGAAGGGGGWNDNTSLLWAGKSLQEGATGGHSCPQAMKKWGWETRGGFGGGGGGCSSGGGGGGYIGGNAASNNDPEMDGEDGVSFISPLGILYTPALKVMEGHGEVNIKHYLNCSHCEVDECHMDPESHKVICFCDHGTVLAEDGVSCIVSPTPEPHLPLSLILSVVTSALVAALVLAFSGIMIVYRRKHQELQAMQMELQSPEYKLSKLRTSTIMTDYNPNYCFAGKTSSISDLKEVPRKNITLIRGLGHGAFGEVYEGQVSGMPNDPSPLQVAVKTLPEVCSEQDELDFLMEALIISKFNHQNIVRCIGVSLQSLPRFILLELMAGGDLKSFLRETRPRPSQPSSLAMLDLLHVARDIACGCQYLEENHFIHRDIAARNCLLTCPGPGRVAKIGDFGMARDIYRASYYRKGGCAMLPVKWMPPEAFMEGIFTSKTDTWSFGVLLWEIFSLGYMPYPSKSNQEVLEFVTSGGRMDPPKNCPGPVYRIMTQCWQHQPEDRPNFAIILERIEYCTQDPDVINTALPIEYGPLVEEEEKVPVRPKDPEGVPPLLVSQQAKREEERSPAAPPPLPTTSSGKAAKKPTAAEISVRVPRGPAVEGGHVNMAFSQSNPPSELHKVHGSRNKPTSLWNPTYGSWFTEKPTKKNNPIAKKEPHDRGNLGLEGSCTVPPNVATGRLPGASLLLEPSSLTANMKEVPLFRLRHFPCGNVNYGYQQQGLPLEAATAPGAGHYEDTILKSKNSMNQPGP

Tyrosine-protein kinase JAK2 (Homo sapiens), sequence (O60674 whole entry): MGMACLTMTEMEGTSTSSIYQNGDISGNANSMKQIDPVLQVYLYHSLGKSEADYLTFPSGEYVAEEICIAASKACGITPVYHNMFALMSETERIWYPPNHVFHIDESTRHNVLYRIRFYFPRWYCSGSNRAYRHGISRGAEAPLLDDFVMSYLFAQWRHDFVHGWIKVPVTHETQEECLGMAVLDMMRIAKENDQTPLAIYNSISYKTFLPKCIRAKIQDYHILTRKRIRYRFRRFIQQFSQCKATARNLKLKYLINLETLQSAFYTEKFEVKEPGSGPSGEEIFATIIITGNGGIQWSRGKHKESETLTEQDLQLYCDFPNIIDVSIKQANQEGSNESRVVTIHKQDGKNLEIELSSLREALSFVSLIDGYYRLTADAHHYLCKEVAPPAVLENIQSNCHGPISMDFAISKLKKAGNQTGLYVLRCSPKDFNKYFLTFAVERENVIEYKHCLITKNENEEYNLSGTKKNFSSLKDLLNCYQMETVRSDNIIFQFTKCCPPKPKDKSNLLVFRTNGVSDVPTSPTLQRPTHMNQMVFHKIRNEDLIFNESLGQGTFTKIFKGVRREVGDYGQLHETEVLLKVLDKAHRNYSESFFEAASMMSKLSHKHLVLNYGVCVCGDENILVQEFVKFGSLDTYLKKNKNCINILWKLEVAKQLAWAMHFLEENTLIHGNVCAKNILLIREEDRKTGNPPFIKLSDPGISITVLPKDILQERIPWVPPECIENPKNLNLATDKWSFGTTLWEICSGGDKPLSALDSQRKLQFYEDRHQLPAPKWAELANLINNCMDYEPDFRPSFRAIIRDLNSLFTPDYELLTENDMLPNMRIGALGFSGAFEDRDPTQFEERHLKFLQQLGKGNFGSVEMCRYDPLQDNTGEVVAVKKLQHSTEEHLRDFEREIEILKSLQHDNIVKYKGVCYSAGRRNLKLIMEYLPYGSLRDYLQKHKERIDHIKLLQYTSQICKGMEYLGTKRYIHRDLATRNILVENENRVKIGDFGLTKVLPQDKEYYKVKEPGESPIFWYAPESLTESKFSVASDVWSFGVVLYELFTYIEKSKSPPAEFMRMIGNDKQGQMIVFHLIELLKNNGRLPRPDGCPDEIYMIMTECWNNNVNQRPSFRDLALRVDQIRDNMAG
Serine/threonine-protein kinase D3 (Homo sapiens), sequence (O94806 whole entry, looked up): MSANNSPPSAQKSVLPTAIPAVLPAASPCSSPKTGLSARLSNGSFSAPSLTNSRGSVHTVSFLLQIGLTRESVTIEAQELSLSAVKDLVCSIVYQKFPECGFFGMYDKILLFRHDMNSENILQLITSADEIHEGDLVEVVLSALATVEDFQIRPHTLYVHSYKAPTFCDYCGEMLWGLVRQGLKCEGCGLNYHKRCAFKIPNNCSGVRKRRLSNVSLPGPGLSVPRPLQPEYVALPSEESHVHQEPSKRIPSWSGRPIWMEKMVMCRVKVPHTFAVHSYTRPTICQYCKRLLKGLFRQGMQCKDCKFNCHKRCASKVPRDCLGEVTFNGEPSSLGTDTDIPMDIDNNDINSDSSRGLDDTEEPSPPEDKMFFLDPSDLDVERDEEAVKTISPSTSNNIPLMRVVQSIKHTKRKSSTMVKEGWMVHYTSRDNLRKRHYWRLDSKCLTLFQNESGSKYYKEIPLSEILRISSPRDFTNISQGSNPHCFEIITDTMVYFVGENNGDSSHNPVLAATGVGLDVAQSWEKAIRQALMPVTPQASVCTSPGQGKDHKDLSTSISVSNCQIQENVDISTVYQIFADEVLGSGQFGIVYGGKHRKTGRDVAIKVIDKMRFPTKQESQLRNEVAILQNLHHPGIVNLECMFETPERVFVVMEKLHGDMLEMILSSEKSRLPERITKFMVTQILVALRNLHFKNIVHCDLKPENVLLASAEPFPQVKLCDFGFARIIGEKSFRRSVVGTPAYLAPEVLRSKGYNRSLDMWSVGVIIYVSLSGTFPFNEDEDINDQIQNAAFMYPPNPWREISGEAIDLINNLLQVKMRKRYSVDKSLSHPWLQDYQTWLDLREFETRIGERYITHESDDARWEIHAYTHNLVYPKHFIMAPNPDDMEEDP

Row | SMILES | Papp [1] [×10⁻⁶ cm/s] | IC50 (Blood) [nM] | IC50 [2] [nM] | inhibition [3] [%] | remaining at 0.5 h, 1 µM [4] [%] | inhibition [5] [%] | inhibition [6] [%] | inhibition [7] [%] | inhibition in vivo at 30 mg/kg (Mus musculus) [%] | Cp (Plasma) [µg/mL] | inhibition (Mus musculus)
1 | O=C(c1ccc(-c2cnc3ccc(NCC4CC4)nn23)cc1)N(Cc1ccc(Cl)cc1)C[C@@H]1C[C@@H](F)CN1 | 39 | 1200 | 17 | – | 28 | – | – | – | 61 | 0.45 | –
2 | CN(C)CCNC(=O)c1ccc(-c2cnc3ccc(NCC4CC4)nn23)cc1 | > 50 | 800 | – | – | 71 | – | – | – | 10 | 0.39 | –
3 | O=C(c1ccc(-c2cnc3ccc(NCC4CC4)nn23)cc1)N(C/C=C/c1ccccc1)C[C@@H]1C[C@@H](F)CN1 | > 50 | 950 | 13 | – | – | – | – | – | – | – | –
4 | O=C(c1ccc(-c2cnc3ccc(NCC4CC4)nn23)cc1)N(CCO)C[C@@H]1C[C@@H](F)CN1 | 15 | 680 | 15 | – | – | – | – | – | – | – | –
5 | O=C(c1ccc(-c2cnc3ccc(NCC4CC4)nn23)cc1)N(Cc1ccccc1)C[C@@H]1C[C@@H](F)CN1 | > 50 | 400 | 12 | – | – | – | – | – | – | – | –
6 | O=C(c1ccc(-c2cnc3ccc(NCC4CC4)nn23)cc1)N(C[C@@H]1C[C@@H](F)CN1)c1ccccc1 | – | – | 7300 | – | – | – | – | – | – | – | –
7 | O=C(O)c1ccc(CN(C[C@@H]2C[C@@H](F)CN2)C(=O)c2ccc(-c3cnc4ccc(NCC5CC5)nn34)cc2)cc1 | < 2 | > 10000 | 17 | – | – | – | – | – | – | – | –
8 | CCCN(C[C@@H]1C[C@@H](F)CN1)C(=O)c1ccc(-c2cnc3ccc(NCC4CC4)nn23)cc1 | > 50 | 170 | 16 | – | 33 | – | – | – | 52 | 0.16 | –

Continued, in another order:

Row | Papp [1] [×10⁻⁶ cm/s] | IC50 (Blood) [nM] | IC50 [2] [nM] | inhibition [3] [%] | remaining at 0.5 h, 1 µM [4] [%] | inhibition [5] [%] | inhibition [6] [%] | inhibition [7] [%] | SMILES | inhibition in vivo at 30 mg/kg (Mus musculus) [%] | Cp (Plasma) [µg/mL] | inhibition (Mus musculus)
9 | 36 | 570 | 22 | 80 | – | – | – | – | O=C(NC[C@@H]1C[C@@H](F)CN1)c1ccc(-c2cnc3ccc(NCC4CC4)nn23)cc1 | – | – | –
10 | 14 | 3900 | 110 | – | – | – | – | – | O=C(O)CN(C[C@@H]1C[C@@H](F)CN1)C(=O)c1ccc(-c2cnc3ccc(NCC4CC4)nn23)cc1 | – | – | –
11 | – | 1200 | 21 | – | – | – | – | – | O=C(NC[C@H]1NCC[C@@H]1F)c1ccc(-c2cnc3ccc(NCC4CC4)nn23)cc1 | – | – | –
12 | 6.5 | 2100 | 23 | – | – | – | – | – | CO[C@H]1CCN[C@@H]1CNC(=O)c1ccc(-c2cnc3ccc(NCC4CC4)nn23)cc1 | – | – | –
13 | 6.1 | 1900 | 97 | – | – | – | – | – | CN(C[C@@H]1CCCN1)C(=O)c1ccc(-c2cnc3ccc(NCC4CC4)nn23)cc1 | – | – | –
14 | > 50 | 590 | 17 | – | 7 | – | – | – | O=C(c1ccc(-c2cnc3ccc(NCC4CC4)nn23)cc1)N(Cc1cccc(Cl)c1)C[C@@H]1C[C@@H](F)CN1 | 40 | 0.12 | –
15 | < 2 | 2700 | 71 | – | – | – | – | – | CO[C@H]1CN[C@H](CNC(=O)c2ccc(-c3cnc4ccc(NCC5CC5)nn34)cc2)C1 | – | – | –
16 | < 2 | 6800 | – | – | 77 | > 90 | > 90 | > 90 | O=C(NC[C@@H]1CCCN1)c1ccc(-c2cnc3ccc(NCC4CC4)nn23)cc1 | – | 0.0075 | inactive
17 | < 2 | 2700 | 15 | – | – | – | – | – | CC(=O)Nc1ccc(CN(C[C@@H]2C[C@@H](F)CN2)C(=O)c2ccc(-c3cnc4ccc(NCC5CC5)nn34)cc2)cc1 | – | – | –
18 | 42 | 230 | 18 | – | 33 | – | – | – | CCN(C[C@@H]1C[C@@H](F)CN1)C(=O)c1ccc(-c2cnc3ccc(NCC4CC4)nn23)cc1 | 32 | 0.15 | –
19 | > 50 | 480 | 42 | – | 50 | – | – | – | CN(C[C@@H]1C[C@@H](F)CN1)C(=O)c1ccc(-c2cnc3ccc(NCC4CC4)nn23)cc1 | 26 | 0.34 | –
